Where two headings read alike, the source gives them in different places.
Key:
[1] = system: NPC1 protein in GM18453 fibroblasts; experiment: NPC1 protein expression, Western blot after peptide:N-glycosidase F treatment; type: cell-based, human; details: 48 hours
Outline: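 NPC1-mutant GM18453 fibroblasts exposed for 48 h at 37°C, 5% CO2 to test compound (50 nM), SAHA (5 μM) or 0.1% v/v DMSO, then lysed in RIPA with protease inhibitors. Lysate (25 μg) digested with PNGase F (1000 U) in SDS, DTT and Tris-HCl pH 8, overnight (~18 h) at 37°C. Immunoblot with rabbit anti-NPC1, ECL on film. Densitometry normalised to actin, relative to DMSO; four independent experiments; SD; t-test.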

Pharmacokinetics in mice = type: in vivo; details: mice dosed at 2 mg/kg
[2] = system: low-density lipoprotein (LDL) receptor; details: ref 5; cited from earlier work
[3] = system: NPC1 protein in GM18453 fibroblasts; experiment: NPC1 protein expression, Western blot after endoglycosidase H treatment; type: cell-based, human; details: 48 hours; for levels of the 250 kDa NPC1 isoform: SAHA 5 μM or GEX1A 50 nM
Caco-2 cell line = experiment: Caco-2 permeability; type: in vitro ADME
[4] = system: GM18453 skin fibroblast cell line (I1061T mutation on both alleles of NPC1); experiment: Filipin staining of unesterified cholesterol in NPC1 mutant fibroblasts; type: cell-based, human; details: GM18453 cells; for concentration at which the lowest filipin area/cell is achieved: dose range 1 nM to 5 μM; for concentration giving significant rescue of cholesterol accumulation (as low as): filipin fluorescence images
[5] = Liver microsome stability; type: in vitro ADME
Aqueous solubility = type: physicochemical
Plasma protein binding = type: in vitro ADME
histone acetylation = details: cited from earlier work
[6] = system: GM18453 skin fibroblast cell line (I1061T mutation on both alleles of NPC1); details: several NPC1 mutant cell lines, including GM18453; cited from earlier work
[7] = system: GM18407 fibroblast cell line (NPC1 R404Q, M1142T); details: GM18407 cells; cited from earlier work
[8] = system: GM18407 fibroblast cell line (NPC1 R404Q, M1142T); experiment: Filipin staining of cholesterol accumulation in GM18407 fibroblasts; type: cell-based, human; details: GM18407 cells, even at high concentrations

For `CO[C@H]([C@@H](C)[C@H]1O[C@]1(C)C[C@H](C)/C=C/C=C(\C)[C@H]1O[C@@H](CC(=O)O)CC[C@@H]1C)[C@@H](C)O` [Compound 1, GEX1A], the “expression of the highly glycosylated 180 kDa NPC1 isoform” value ([1]; GEX1A 50 nM, PNGase F experiment) was “clear increase”, the “level of NPC1 protein expression including both the 250 and 120 kDa isoforms” value ([1]; GEX1A 50 nM, PNGase F, vs DMSO) was “significant increase” and the half-life (Pharmacokinetics in mice) was “long half-life”. The “expression of the LDL receptor” value [2] was “increased expression”, the “expression of the 180 kDa NPC1 species” value ([3]; GEX1A 50 nM, vs DMSO) was “increases the expression of the 180 kDa species” and the “levels of the 250 kDa NPC1 isoform” value ([3]; vs DMSO) was “did not cause a significant increase”. For the same compound, the permeability (Caco-2 cell line; Caco-2) was “reasonably permeable”, the efflux (Caco-2 cell line; Caco-2 cell line) was “no evidence of efflux” and the “effects on cell and nuclei shape (cellular toxicity)” value ([4]; 5 μM) was “detrimental effects on cell and nuclei shape”. The “concentration at which the lowest filipin area/cell is achieved” value ([4]; 48 hours) was 50 nM, the “concentration giving significant rescue of cholesterol accumulation (as low as)” value (shortened to “concentration giving significant rescue”) ([4]; 48 hours) was 50 nM and the “stability in liver microsomes” value [5] was “quite stable”. For the same compound, the aqueous solubility (Aqueous solubility) was “exceptional aqueous solubility”, the “plasma protein binding profile” value (Plasma protein binding) was “excellent plasma protein binding profile” and the “effect on histone acetylation” value (histone acetylation; ref 5) was “does not affect histone acetylation”. The “effect on histone acetylation” value (histone acetylation; ref 32) was “no effect on histone acetylation”.
For `COC(=O)C[C@H]1CC[C@H](C)[C@@H](/C(C)=C/C=C/[C@@H](C)C[C@@]2(C)O[C@@H]2[C@H](C)[C@@H](OC)[C@@H](C)O)O1` [Compound 2, Methyl 2-((2R,5S,6S)-6-((S,2E,4E)-7-((2R,3R)-3-((2R,3R,4R)-4-hydroxy-3-methoxypentan-2-yl)-2-methyloxiran-2-yl)-6-methylhepta-2,4-dien-2-yl)-5-methyltetrahydro-2H-pyran-2-yl) acetate], the “concentration at which the lowest filipin area/cell is achieved” value ([4]; 48 hours) was 50 nM and the “concentration giving significant rescue” value ([4]; 48 hours) was 50 nM.
With `COC(=O)C[C@H]1CC[C@H](C)[C@@H](/C(C)=C/C=C/[C@@H](C)C[C@@]2(C)O[C@@H]2[C@H](C)[C@@H](OC)[C@@H](C)OC(C)=O)O1` [Compound 3, Methyl 2-((2R,5S,6S)-6-((S,2E,4E)-7-((2R,3R)-3-((2R,3R,4R)-4-acetoxy-3-methoxypentan-2-yl)-2-methyloxiran-2-yl)-6-methylhepta-2,4-dien-2-yl)-5-methyltetrahydro-2H-pyran-2-yl) acetate] the “concentration at which the lowest filipin area/cell is achieved” value ([4]; 48 hours) was 50 nM and the “concentration giving significant rescue” value ([4]; 48 hours) was 50 nM.
With `COC(=O)C[C@H]1CC[C@H](C)[C@@H](/C(C)=C/C=C/[C@@H](C)C[C@@]2(C)O[C@@H]2[C@H](C)[C@@H](OC)C(C)=O)O1` [Compound 4, Methyl 2-((2R,5S,6S)-6-((S,2E,4E)-7-((2R,3R)-3-((2S,3R)-3-methoxy-4-oxopentan-2-yl)-2-methyloxiran-2-yl)-6-methylhepta-2,4-dien-2-yl)-5-methyltetrahydro-2H-pyran-2-yl)acetate] the “cholesterol clearance compared to vehicle treatment” value ([4]; 50 nM, 48 hours, filipin) was “Some cholesterol clearance”.
In the case of `O=C(CCCCCCC(=O)Nc1ccccc1)NO` [SAHA, suberoylanilide hydroxamic acid, reference compound], the “levels of the 250 kDa NPC1 isoform” value ([1]; SAHA 5 μM, PNGase F experiment, vs DMSO) is given as “moderate increase”, the “reversal of cholesterol accumulation in NPC1 mutant cell lines” value [6] is given as “effective in reversing cholesterol accumulation” and the “levels of the 250 kDa NPC1 isoform” value ([3]; vs DMSO) is given as “increases the expression of the larger (250 kDa) isoform”. The “increase in the levels of total NPC1 protein” value ([3]; SAHA 5 μM, Endo H, densitometry vs DMSO) was “approximately twofold”, the “effect on lysosomal cholesterol accumulation” value [7] was “no effect on lysosomal cholesterol accumulation” and the “rescue of the disease phenotype (cholesterol accumulation)” value [8] was “neither SAHA nor compounds 1 – 4 were able to effectively rescue the disease phenotype”.

Source: PMC6868502 (Journal of natural products, 2018)
